ChEMBL document CHEMBL2434843, “Synthesis and evaluation of α-ketotriazoles and α,β-diketotriazoles as inhibitors of Mycobacterium tuberculosis” (Eur J Med Chem, 2013)
Converted amounts (≈) assume the structure as drawn.

Key:
[1] = Cytotoxicity against human GM637 cells after 4 days by WST-1 assay; assay type: cell-based; conditions: GM637, 96 h
Method in brief: (§1)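 Cells were cultured in DMEM with 10% fetal calf serum and seeded at 3000 per well. After 24 h they were treated with 100 nM to 50 μM compound, 8 replicates per concentration, for 4 days. Viability was read by WST-1 and reported as IC50.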

[2] = test system: HCT-116; experiment: Cytotoxicity against human HCT116 cells after 4 days by WST-1 assay; assay type: functional, cell-based; conditions: HCT-116, 96 h; method in brief: as §1
[3] = test system: Mycobacterium tuberculosis; experiment: Antitubercular activity against Mycobacterium tuberculosis H37Rv assessed as growth inhibition after 21 days by micro-broth dilution method; assay type: functional; conditions: 504 h
[4] = test system: Mycobacterium tuberculosis; experiment: Antitubercular activity against Mycobacterium tuberculosis H37Rv assessed as growth inhibition; assay type: functional
Method in brief: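 M. tuberculosis H37Rv grown at 37 °C in Middlebrook 7H9 with 0.05% Tween 80, or on 7H11 agar with OADC. Culture dilutions of about 10^5-10^6 cfu/ml were streaked onto 7H11 plates holding 0.25 µg/mL to 40 µg/mL drug. Plates were incubated at 37 °C for about 21 days, and MIC was read from visual growth.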

Compound	IC50 [1] [µM]	IC50 [2] [µM]	MIC [3] [µM]	MIC [4] [µg/mL]
Cc1cc(C)cc(Cn2cc(C(=O)C(=O)c3ccccc3)nn2)c1	> 50	> 50	50 (≈ 16 µg/mL)	–
O=C(Cc1ccccc1)c1cn(Cc2ccccc2)nn1	> 50	> 50	–	–
COc1ccc(C(=O)C(=O)c2cn(CCc3ccccc3)nn2)cc1	> 50	> 50	> 95.4	–
COc1cc(Cn2cc(C(=O)C(=O)c3ccccc3)nn2)cc(OC)c1	> 50	> 50	11.4 (≈ 4 µg/mL)	–
CCCCCCCCn1cc(C(=O)Cc2ccc(Cl)cc2Cl)nn1	–	–	20.9 (≈ 7.7 µg/mL)	–
COc1cc(Cn2cc(C(=O)C(=O)c3ccc(Cl)cc3Cl)nn2)cc(OC)c1	> 50	> 50	9.51 (≈ 4 µg/mL)	–
COC(=O)c1ccc(Cn2cc(C(=O)C(=O)c3ccc(Cl)cc3Cl)nn2)o1	–	–	39.2 (≈ 16 µg/mL)	–
COc1ccc(CCn2cc(C(=O)C(=O)c3ccc(OC)cc3)nn2)cc1	–	–	> 87.6	–
CCCCCCCCn1cc(C(=O)C(=O)c2ccc(Cl)cc2Cl)nn1	> 50	> 50	80.7 (≈ 30.9 µg/mL)	–
O=C(C(=O)c1cn(Cc2ccccc2)nn1)c1ccc([N+](=O)[O-])cc1	> 50	> 50	95.1 (≈ 32 µg/mL)	–
O=C(Cc1ccccc1)c1cn(Cc2ccc([N+](=O)[O-])cc2)nn1	> 50	> 50	–	–
COc1cc(Cn2cc(C(=O)C(=O)c3ccccc3OC)nn2)cc(OC)c1	> 50	> 50	21 (≈ 8.01 µg/mL)	–
Cc1cc(C)cc(Cn2cc(C(=O)Cc3ccccc3)nn2)c1	> 50	> 50	–	–
COc1ccccc1C(=O)C(=O)c1cn(Cc2ccccc2)nn1	> 50	> 50	12.4 (≈ 4 µg/mL)	–
O=C(C(=O)c1cn(Cc2ccccc2)nn1)c1ccccc1	> 50	> 50	172 (≈ 50 µg/mL)	–
O=C(C(=O)c1cn(Cc2ccc([N+](=O)[O-])cc2)nn1)c1ccccc1	> 50	> 50	11.9 (≈ 4 µg/mL)	–
CCCCCCCCc1cn(CC(=O)OCC)nn1	–	–	–	1.9 (≈ 7.11 µM)
COc1ccc(CC(=O)c2cn(CCc3ccccc3)nn2)cc1	–	–	> 112	–
NNC(=O)c1ccncc1 [ISONIAZID]	–	–	0.4 (≈ 0.0549 µg/mL)	–
CCCCCCCCn1cc(C(=O)Cc2ccccc2)nn1	> 50	> 50	–	–
COc1ccc(CCn2cc(C(=O)Cc3ccc(OC)cc3)nn2)cc1	–	–	> 91.1	–
O=C(Cc1ccc(Cl)cc1Cl)c1cn(CCc2ccccc2)nn1	–	–	> 88.8	–
CCCCCCCCn1cc(C(=O)C(=O)c2ccccc2)nn1	–	–	51 (≈ 16 µg/mL)	–
O=C(Cc1ccc(Cl)cc1Cl)c1cn(Cc2ccccc2)nn1	> 50	> 50	–	–
O=C(C(=O)c1ccc(Cl)cc1Cl)c1cn(Cc2ccc([N+](=O)[O-])cc2)nn1	> 50	> 50	79 (≈ 32 µg/mL)	–
COc1ccc(C(=O)C(=O)c2cn(Cc3ccccc3)nn2)cc1	> 50	> 50	7.6 (≈ 2.44 µg/mL)	–
O=C(C(=O)c1ccc(Cl)cc1Cl)c1cn(C2CCCCC2)nn1	–	–	43.7 (≈ 15.4 µg/mL)	–
COc1cc(Cn2cc(C(=O)C(=O)c3ccc([N+](=O)[O-])cc3)nn2)cc(OC)c1	> 50	> 50	161 (≈ 64 µg/mL)	–
O=C(C(=O)c1ccc(Cl)cc1Cl)c1cn(CCc2ccccc2)nn1	> 50	> 50	13.4 (≈ 5.01 µg/mL)	–
O=C(C(=O)c1ccc(Cl)cc1Cl)c1cn(Cc2ccccc2)nn1	> 50	> 50	6.9 (≈ 2.49 µg/mL)	–
